From paper PMC4427559 (Drug development and industrial pharmacy, 2015)
≈ marks a conversion by molar mass, not a printed value.

Tests used:
[1] = Stability in rat plasma at 37 °C; format: in vitro ADME; details: male, Sprague Dawley
[2] = Solubility in common solvents, shaker method, HPLC; format: physicochemical
[3] = cited from earlier work
[4] = Plasma protein binding by ultracentrifugation/ultrafiltration; format: in vitro ADME, human; details: 37 °C
[5] = cited from earlier work; remark: listed apart in the source
[6] = Stability in human plasma at 37 °C; format: in vitro ADME
[7] = Solution state pH stability in USP buffers at 37 °C; format: physicochemical; details: for Degradation half-life t½: calculated from k
Outline: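 Test compound (1 mg/mL acetonitrile stock) added 1:10 to 0.2 M USP buffers (n = 3) in amber vials. Buffers were HCl (pH 2), acid phthalate (pH 3–4), neutralized phthalate (pH 5), phosphate (pH 6–7) and borate (pH 8–10). Incubation at 37 °C, light-protected. Quantified by isocratic C18 HPLC-UV at 300 nm with warfarin IS. Log % remaining plotted against time; half-lives from first-order kinetics.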

half-life at 50 µg/mL [1]: 25 h
Solubility ([2]; PEG-400, room temperature (25 °C), mean, n = 3): 373.85 mg/mL (≈ 1640 mM)
Solubility in words ([2]; water): not soluble
Bound fraction (%) ±standard deviation (n = 6) ([4]; human plasma spiked at 5 µg/mL): 98.2 ± 0.41%
Bound fraction (%) ±standard deviation (n = 6) ([4]; human plasma spiked at 12.5 µg/mL): 98.5 ± 0.23%
Bound fraction (%) ±standard deviation (n = 6) ([4]; human plasma spiked at 25 µg/mL): 98.3 ± 0.33%
Plasma protein binding (mean) ([4]; human plasma, over 5, 12.5 and 25 µg/mL): 98%
fraction unbound at 30 min ([4]; human, human plasma, Plasma protein binding (mean), over 5, 12.5 and 25 µg/mL): 0.017
half-life at 50 µg/mL [6]: 54 h
Original concentration remaining ([7]; acidic and neutral conditions, at 193 h): More than 70%
Degradation rate constant k ([7]; pH 2, hydrochloric acid buffer 0.2 M): 0.000506 h⁻¹
Degradation rate constant k ([7]; pH 3, acid phthalate buffer 0.2 M): 0.000353 h⁻¹
Degradation rate constant k ([7]; pH 4, acid phthalate buffer 0.2 M): 0.000151 h⁻¹
Degradation rate constant k ([7]; pH 5, neutralized phthalate buffer 0.2 M): 0.00011 h⁻¹
Degradation rate constant k ([7]; pH 6, phosphate buffer 0.2 M): 0.000147 h⁻¹
Degradation half-life t½ ([7]; pH 6, phosphate buffer 0.2 M): 195.5 days
Degradation rate constant k ([7]; pH 7, phosphate buffer 0.2 M): 0.00247 h⁻¹
Resveratrol remaining ([7]; pH 8, 9 or 10, at 50 and 80 h): Less than 2%
Degradation rate constant k ([7]; pH 8, borate buffer 0.2 M): 0.0488 h⁻¹
Degradation rate constant k ([7]; pH 9, borate buffer 0.2 M): 0.4000 h⁻¹
Degradation half-life t½ ([7]; pH 9, borate buffer 0.2 M): 0.0722 days
Degradation rate constant k ([7]; pH 10, borate buffer 0.2 M): 0.0335 h⁻¹
Compound: Oc1ccc(/C=C/c2cc(O)cc(O)c2)cc1 [resveratrol, trans-3,5,4′-trihydroxystilbene]
Water solubility [3]: 0.05 mg/mL
pKa1 [5]: 8.8
pKa2 [5]: 9.8
pKa3 [5]: 11.4
